In ChEMBL document CHEMBL3875153, “Design and synthesis of isatin/triazole conjugates that induce apoptosis and inhibit migration of MGC-803 cells” (Eur J Med Chem, 2016):
Calls of active or inactive are those of the source. The calls are words filed in the database; no cut-off is given here.

What was measured:
[1] = Cytotoxicity against human TE1 cells assessed as growth inhibition after 72 hrs by CCK8 assay; type: functional, cell-based, TE-1
In short: (§1)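 Exponentially growing cells were trypsinized and seeded at 2 × 10^4 cells/mL (100 µL/well). After 24 h, medium was replaced with compound at 0.5–256 µM (twofold steps). Plates were incubated 72 h at 37 °C, 5% CO2, then with CCK-8 for 4 h. A450 was read. Three independent runs; IC50 given as mean and SD.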

[2] = Cytotoxicity against human MCF7 cells assessed as growth inhibition after 72 hrs by CCK8 assay; type: functional, cell-based; in short: as §1
[3] = Cytotoxicity against human SW780 cells assessed as growth inhibition after 72 hrs by CCK8 assay; type: functional, cell-based; in short: as §1
[4] = Cytotoxicity against human MGC803 cells assessed as growth inhibition after 72 hrs by CCK8 assay; type: functional, cell-based, MGC-803; in short: as §1
[5] = Cytotoxicity against human HL-7702 cells assessed as growth inhibition after 72 hrs by CCK8 assay; type: toxicity, cell-based, L02; details: for IC50 at 72 h: human, HL-7702 cells; in short: as §1
[6] = Cytotoxicity against human GES-1 cells assessed as growth inhibition after 72 hrs by CCK8 assay; type: toxicity, cell-based, GES1; details: for IC50 at 72 h: human, GES-1 cells; in short: as §1
MGC-803 [7] = experiment: Induction of morphological changes in human MGC803 cells assessed as cell rounding up at 5 to 20 uM after 24 hrs by Hoechst 33258 staining based confocal microscopic analysis; type: functional
In short: (§2)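 MGC-803 cells grown on glass slides to about 70% confluence, treated 24 h at 0, 5, 10, 20 µM. PBS-washed, stained 20 min in dark with 10 µg/mL Hoechst 33258 containing 0.1% Triton X-100, washed, mounted, imaged by laser scanning confocal microscopy. Cell morphology also viewed by inverted microscope.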

MGC-803 [8] = experiment: Induction of morphological changes in human MGC803 cells assessed as cell debris at 5 to 20 uM after 24 hrs by Hoechst 33258 staining based confocal microscopic analysis; type: functional; in short: as §2
MGC-803 [9] = experiment: Induction of morphological changes in human MGC803 cells assessed as chromatin condensation at 5 to 20 uM after 24 hrs by Hoechst 33258 staining based confocal microscopic analysis; type: functional, cell-based; in short: as §2
MGC-803 [10] = experiment: Induction of morphological changes in human MGC803 cells assessed as nuclear condensation at 5 to 20 uM after 24 hrs by Hoechst 33258 staining based confocal microscopic analysis; type: functional, cell-based; in short: as §2
MGC-803 [11] = experiment: Induction of morphological changes in human MGC803 cells assessed as nuclear fragmentation at 5 to 20 uM after 24 hrs by Hoechst 33258 staining based confocal microscopic analysis; type: functional, cell-based; in short: as §2
[12] = Cell cycle arrest in human MGC803 cells assessed as accumulation at G0/G1 phase at 5 uM after 24 hrs by propidium iodide staining based flow cytometry (reference value: 54.77%); type: functional; details: MGC-803
[13] = Cell cycle arrest in human MGC803 cells assessed as accumulation at S phase at 5 uM after 24 hrs by propidium iodide staining based flow cytometry (reference value: 21.32%); type: functional; details: MGC-803
[14] = Cell cycle arrest in human MGC803 cells assessed as accumulation at G2/M phase at 5 uM after 24 hrs by propidium iodide staining based flow cytometry (reference value: 20.66%); type: functional; details: MGC-803
[15] = Cell cycle arrest in human MGC803 cells assessed as accumulation at G0/G1 phase at 10 uM after 24 hrs by propidium iodide staining based flow cytometry (reference value: 54.77%); type: functional; details: MGC-803
[16] = Cell cycle arrest in human MGC803 cells assessed as accumulation at S phase at 10 uM after 24 hrs by propidium iodide staining based flow cytometry (reference value: 21.32%); type: functional; details: MGC-803
[17] = Cell cycle arrest in human MGC803 cells assessed as accumulation at G2/M phase at 10 uM after 24 hrs by propidium iodide staining based flow cytometry (reference value: 20.66%); type: functional; details: MGC-803
[18] = Cell cycle arrest in human MGC803 cells assessed as accumulation at G0/G1 phase at 20 uM after 24 hrs by propidium iodide staining based flow cytometry (reference value: 54.77%); type: functional; details: MGC-803
[19] = Cell cycle arrest in human MGC803 cells assessed as accumulation at S phase at 20 uM after 24 hrs by propidium iodide staining based flow cytometry (reference value: 21.32%); type: functional; details: MGC-803
[20] = Cell cycle arrest in human MGC803 cells assessed as accumulation at G2/M phase at 20 uM after 24 hrs by propidium iodide staining based flow cytometry (reference value: 20.66%); type: functional; details: MGC-803
[21] = Cell cycle arrest in human MGC803 cells assessed as accumulation at G2/M phase after 24 hrs by propidium iodide staining based flow cytometry; type: functional; details: MGC-803
MGC-803 [22] = experiment: Induction of apoptosis in human MGC803 cells after 24 hrs by Annexin-V FITC/propidium iodide staining based flow cytometry; type: functional, cell-based
MGC-803 [23] = experiment: Induction of apoptosis in human MGC803 cells assessed as early apoptotic cells at 5 uM after 24 hrs by Annexin-V FITC/propidium iodide staining based flow cytometry (reference value: 0.9 +/- 0.3%); type: functional
MGC-803 [24] = experiment: Induction of apoptosis in human MGC803 cells assessed as late apoptotic cells at 5 uM after 24 hrs by Annexin-V FITC/propidium iodide staining based flow cytometry (reference value: 0.4 +/- 0.5%); type: functional
MGC-803 [25] = experiment: Induction of apoptosis in human MGC803 cells assessed as early apoptotic cells at 10 uM after 24 hrs by Annexin-V FITC/propidium iodide staining based flow cytometry (reference value: 0.9 +/- 0.3%); type: functional
MGC-803 [26] = experiment: Induction of apoptosis in human MGC803 cells assessed as late apoptotic cells at 10 uM after 24 hrs by Annexin-V FITC/propidium iodide staining based flow cytometry (reference value: 0.4 +/- 0.5%); type: functional
MGC-803 [27] = experiment: Induction of apoptosis in human MGC803 cells assessed as early apoptotic cells at 20 uM after 24 hrs by Annexin-V FITC/propidium iodide staining based flow cytometry (reference value: 0.9 +/- 0.3%); type: functional
MGC-803 [28] = experiment: Induction of apoptosis in human MGC803 cells assessed as late apoptotic cells at 20 uM after 24 hrs by Annexin-V FITC/propidium iodide staining based flow cytometry (reference value: 0.4 +/- 0.5%); type: functional
MGC-803 [29] = experiment: Induction of ROS generation in human MGC803 cells at 5 uM after 24 hrs by DCFH-DA staining based flow cytometry (reference value: 2.84%); type: functional
In short: (§3)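 MGC-803 cells exposed to 0, 5, 10, 20 µM for 24 h, collected, then loaded with DCFH-DA (10 µM) for 30 min at 37 °C. Washed three times in serum-free medium; DCF green fluorescence quantified by flow cytometry as percent fluorescent cells.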

MGC-803 [30] = experiment: Induction of ROS generation in human MGC803 cells at 10 uM after 24 hrs by DCFH-DA staining based flow cytometry (reference value: 2.84%); type: functional; in short: as §3
MGC-803 [31] = experiment: Induction of ROS generation in human MGC803 cells at 20 uM after 24 hrs by DCFH-DA staining based flow cytometry (reference value: 2.84%); type: functional; in short: as §3
MGC-803 [32] = experiment: Induction of ROS generation in human MGC803 cells after 24 hrs by DCFH-DA staining based flow cytometry; type: functional, cell-based; in short: as §3
MGC-803 [33] = experiment: Inhibition of LSD1 expression in human MGC803 cells after 24 hrs by Western blot method; type: functional, cell-based
In short: (§4)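 Cells given 0, 5, 10, 20 µM for 24 h, lysed 30 min in RIPA buffer (50 mM Tris-HCl pH 7.5, 150 mM NaCl, detergents) with protease inhibitors. Cleared lysate protein measured by BCA, resolved by SDS-PAGE, moved to nitrocellulose. Membranes blocked in 5% milk, probed with primary antibodies overnight at 4 °C, then secondary (1:5000) 2 h. ECL detection.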

MGC-803 [34] = experiment: Induction of apoptosis in human MGC803 cells assessed as activation of Bax protein expression at 5 to 20 uM after 24 hrs by Western blot method; type: functional, cell-based; in short: as §4
MGC-803 [35] = experiment: Induction of apoptosis in human MGC803 cells assessed as inhibition of Bcl2 protein expression at 5 to 20 uM after 24 hrs by Western blot method; type: functional, cell-based; in short: as §4
MGC-803 [36] = experiment: Induction of apoptosis in human MGC803 cells assessed as inhibition of Mcl1 protein expression at 5 to 20 uM after 24 hrs by Western blot method; type: functional, cell-based; in short: as §4
MGC-803 [37] = experiment: Induction of apoptosis in human MGC803 cells assessed as increase in PARP cleavage at 5 to 20 uM after 24 hrs by Western blot method; type: functional, cell-based; in short: as §4
MGC-803 [38] = experiment: Induction of apoptosis in human MGC803 cells assessed as increase in caspase-8 cleavage at 5 to 20 uM after 24 hrs by Western blot method; type: functional, cell-based; in short: as §4
MGC-803 [39] = experiment: Induction of apoptosis in human MGC803 cells assessed as increase in caspase-9 cleavage at 5 to 20 uM after 24 hrs by Western blot method; type: functional, cell-based; in short: as §4
MGC-803 [40] = experiment: Induction of apoptosis in human MGC803 cells assessed as increase in caspase-3 protein expression at 5 to 20 uM after 24 hrs by Western blot method; type: functional, cell-based; in short: as §4
MGC-803 [41] = experiment: Induction of apoptosis in human MGC803 cells assessed as increase in caspase-6 protein expression at 5 to 20 uM after 24 hrs by Western blot method; type: functional, cell-based; in short: as §4
MGC-803 [42] = experiment: Induction of apoptosis in human MGC803 cells assessed as increase in caspase-7 protein expression at 5 to 20 uM after 24 hrs by Western blot method; type: functional, cell-based; in short: as §4
MGC-803 [43] = experiment: Anti-migratory activity against human MGC803 cells after 24 hrs by Hoechst 33258 staining based transwell assay; type: functional, cell-based
In short: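 MGC-803 cells, 10,000 per upper chamber in 100 µL medium with 1% FBS plus compound (0, 2, 4, 8 µM). Lower chamber held medium with 20% FBS as chemoattractant. After 24 h, chambers PBS-washed, cells stained with Hoechst 33258 (10 µg/mL), migrated cells counted by high content screening.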

[44] = Homo sapiens, TE-1, 72 h, read-out: IC50
[45] = Homo sapiens, MCF7, 72 h, read-out: IC50
[46] = Homo sapiens, SW780, 72 h, read-out: IC50
[47] = Homo sapiens, MGC-803, 72 h, read-out: IC50

O=C(Cn1cc(CN2C(=O)C(=O)c3c(Cl)ccc(Cl)c32)nn1)OC1CCCCC1
IC50 [1, 44]: 14.2 µM
IC50 [2, 45]: 18.9 µM
IC50 [3, 46]: 25.2 µM
IC50 [4, 47]: 9.78 µM
IC50 at 72 h [5]: 40.3 µM
IC50 at 72 h [6]: 36 µM
Activity (MGC-803 [7]): Active
Activity (MGC-803 [8]): Active
Activity (MGC-803 [9]): Active
Activity (MGC-803 [10]): Active
Activity (MGC-803 [11]): Active
Activity [12]: 48.7%
Activity [13]: 21.5%
Activity [14]: 24.1%
Activity [15]: 40.3%
Activity [16]: 24%
Activity [17]: 28.7%
Activity [18]: 34.8%
Activity [19]: 23.5%
Activity [20]: 32.3%
Activity [21]: Dose-dependent effect
Activity (MGC-803 [22]): Dose-dependent effect
Activity (MGC-803 [23]): 7.8%
Activity (MGC-803 [24]): 5%
Activity (MGC-803 [25]): 10.3%
Activity (MGC-803 [26]): 5.7%
Activity (MGC-803 [27]): 18%
Activity (MGC-803 [28]): 4.5%
Activity (MGC-803 [29]): 6.04%
Activity (MGC-803 [30]): 10.3%
Activity (MGC-803 [31]): 19.3%
Activity (MGC-803 [32]): Dose-dependent effect
inhibition (MGC-803 [33]): Dose-dependent effect
Activity (MGC-803 [34]): Active
inhibition (MGC-803 [35]): Active
inhibition (MGC-803 [36]): Active
Activity (MGC-803 [37]): Active
Activity (MGC-803 [38]): Active
Activity (MGC-803 [39]): Active
Activity (MGC-803 [40]): Active
Activity (MGC-803 [41]): Active
Activity (MGC-803 [42]): Active
Activity (MGC-803 [43]): Dose-dependent effect

O=C1C(=O)N(Cc2cn(CC(=O)N3CCNCC3)nn2)c2c(Cl)ccc(Cl)c21
IC50 ([1]; te-1): Nd(Insoluble)
IC50 ([2]; mcf7): Nd(Insoluble)
IC50 ([3]; sw780): Nd(Insoluble)
IC50 ([4]; mgc-803): Nd(Insoluble)
IC50 ([5]; l02): Nd(Insoluble)
IC50 ([6]; ges1): Nd(Insoluble)

CC(C)(C)OC(=O)N1CCN(C(=O)Cn2cc(CN3C(=O)C(=O)c4c(Cl)ccc(Cl)c43)nn2)CC1
IC50 [1, 44]: 39.2 µM
IC50 [2, 45]: 46.9 µM
IC50 [3, 46]: > 128 µM
IC50 [4, 47]: 22 µM
IC50 at 72 h [5]: 42 µM
IC50 at 72 h [6]: 84.2 µM
